Bfl-1 A1 inh: caspase 3/7 activation in MEF A1-2A-BIM cells, primary screen, A1 inhibitor project, cell-based, luminescence, HTS; Caspase-Glo 3/7 luminescence, 3 h; percent of clofoctol response, vehicle zero; caspase activation, % (concentration not given with the values); 0.066% of 330,000 active; AID 2462, 2010;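 active means over half of replicate activation scores above 10%, or exactly half above 10 with the replicate mean above 10; inconclusive means replicate mean below 10 yet half the replicates above 10; inactive means over half of replicates below 10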
HIF activator: HIF pathway transcriptional activators, primary screen, cell-based, U2OS HRE-luciferase, luminescence; AID 1910, 2009; 0.32% of 300,000 active; U2OS HRE-luciferase reporter; normalized: DMSO 0%, desferrioxamine 100%; activation, % at 7.5 µM (by protocol);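 active means mean activation of at least 10% of the iron chelator positive control signal, with at least half of replicates also reaching 10%; inconclusive means mean and replicate majority disagree about reaching 10%; inactive means mean and most replicates under 10%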
Beta cell apopt: inhibitors of cytokine-induced beta cell apoptosis, primary screen, luminescence. INS-1E cytokine-induced death, ATP luminescence, 48 h; percent of positive-control rescue, neutral wells zero. 0.8% of 300,000 active. protection from apoptosis, % (no concentration beside the values);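 active means Every replicate reaches about 75%, or at least half do and their mean reaches it too, limit read from the data; inconclusive means At least half of replicates reach the limit but their mean does not; inactive means Under half of replicates reach the limit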;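 further: higher means more ATP so stronger rescue from cytokine killing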
T cruzi repl: inhibitors of intracellular T. cruzi growth, primary screen, luminescence, NIH3T3 host cells. inhibition, % (no concentration beside the values). T. cruzi beta-gal in NIH3T3, 90 h. 1.4% of 300,000 active;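 active means mean inhibition across valid replicates above about 55%, limit read from the data; inconclusive means mean below that limit but half or more replicates reach it; inactive means mean below it, under half of replicates reach it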;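 further: signal also drops with host cell toxicity which is not excluded here; higher percent means less beta-gal luminescence so fewer parasites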
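Test system: β-gal T. cruzi (Tulahuen C4) inside NIH/3T3 cells / Quantity: 5,000 cells/well / Measured by: luminescence from GalScreen with 0.05% NP40, read after 60 min / Medium: DMEM plus 2% FBS / Measure: parasite load inhibition, % / Reagent: Tulahuen C4 trypomastigotes, 5000/well / Schedule: co-culture of at least 90 h after 3 h attachment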
KLF5 inhibitor: KLF5 expression inhibitors, primary screen, DLD-1 cells, luminescence | AID 1700, 2009 | DLD-1 KLF5 promoter-luciferase reporter | 0.23% of 290,000 active | inhibition, % at 5 µM;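 active means inhibition above a per-plate limit of that plate's mean compound inhibition plus 3 SD, cut at about 60% in these data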;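 further: higher means less KLF5 promoter-driven luciferase light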
Of the large screens only hits and unclear results are named; the others gave an inactive call. An excerpt weighted towards active compounds, which were near 2.3% of everything screened.

CCOc1cc(/C=C2\CN(C)C/C(=C\c3ccc(O)c(OCC)c3)C2=O)ccc1O	T cruzi repl 62
CCOc1cccc(/C=N/NC(=O)c2cccnc2)c1O	KLF5 inhibitor 94
C=Cn1cc[n+](CC(=O)c2cccs2)c1	none (no result: Beta cell apopt)
COC(=O)C[C@H]1c2cc(C(F)(F)F)ccc2S(=O)(=O)N1C1CCCC1	none (no result: KLF5 inhibitor)
Cc1ccc(O)c(C(=O)c2cnc3c(c2)CN(C)C(=O)N3)c1	none
O=C(c1cc(-c2ccc(Cl)cc2)n[nH]1)N1CCc2ccccc2C1	none (no result: HIF activator)
COc1ccccc1NC(=O)c1cc(C(=O)Nc2ccccc2OC)n(C)n1	none (no result: Beta cell apopt, KLF5 inhibitor)
COc1ccc(CN2CCNC(=O)C2CC(=O)N(C)CC2CCOCC2)cc1OC (centres undefined)	HIF activator 26
CN([C@@H](Cc1ccc(OS(=O)(=O)c2cccc3cnccc23)cc1)C(=O)N1CCN(c2ccccc2)CC1)S(=O)(=O)c1cccc2cnccc12	T cruzi repl 57.0 (no result: Beta cell apopt)
COc1ccc(-c2nnnn2C)cc1S(=O)(=O)Nc1ccc(C)cc1C	none
Cc1cc(O)ccc1N1C(=O)c2cccc3cc([N+](=O)[O-])cc(c23)C1=O	T cruzi repl 67.3
Clc1cccc(OCCCn2ccnc2)c1	none
O=C(Cc1cn(Cc2cccc(Cl)c2)c2ccccc12)N1CCCCCC1	T cruzi repl 59
CC(Sc1nnc(COc2ccc([N+](=O)[O-])cc2)n1-c1ccccc1)C(=O)O (centres undefined)	none (no result: Beta cell apopt)
CC(C)CCNC(=O)C(c1cccnc1)N(CCc1ccccc1)C(=O)Cn1nnc2ccccc21 (centres undefined)	none
CC(C)N1CCN(Cc2ccc(-c3ccccc3Cl)o2)CC1CCO (centres undefined)	T cruzi repl 63.5
Cc1nc(NCCc2cnc[nH]2)c2oc3ccccc3c2n1	T cruzi repl 71.1 (no result: Beta cell apopt)
CCCCn1c(NC(=O)c2ccccc2)nc2ccccc21	T cruzi repl 56 (no result: HIF activator)
O=C(NC(Nc1cc(C(F)(F)F)ccc1Cl)C(=O)c1ccccc1)c1ccccc1 (centres undefined)	T cruzi repl 58
COc1cccc(CC2(CO)CCCN(Cc3ccc(C)s3)C2)c1 (centres undefined)	T cruzi repl 58
Cc1ccccc1OCCCCCn1ccnc1	T cruzi repl 67
Cc1onc(-c2ccccc2)c1C(=O)NC(=S)NNC(=O)c1ccccc1O	Beta cell apopt 85
O=C(/C=C/c1cccc([N+](=O)[O-])c1)c1ccc([N+](=O)[O-])o1	Beta cell apopt 133, T cruzi repl 56 (no result: KLF5 inhibitor)
COc1ccc([C@H]2CC(=O)C=C(c3ccc(Oc4ccccc4)cc3)C2)cc1OC	none (no result: HIF activator, T cruzi repl, KLF5 inhibitor)
COC(=O)c1ccccc1NC(=O)CNc1ccc(F)c(S(=O)(=O)N2CCOCC2)c1	none (no result: HIF activator, T cruzi repl, KLF5 inhibitor)
Cc1cccc(-n2c(SCc3cc(=O)n4ccsc4n3)nc3ccccc32)c1	T cruzi repl 62
O=C/C=C/c1c(-c2ccccc2)cc2oc3ccccc3cc1-2	none
Fc1ccc(CN2CCCN(Cc3nc(-c4ccc5c(c4)OCO5)no3)CC2)cc1	T cruzi repl 67
Cc1ccccc1-c1cc(C(=O)NCc2ccc3c(c2)OCO3)n(CC2CC(c3cccnc3)=NO2)n1 (centres undefined)	none (no result: HIF activator, T cruzi repl, KLF5 inhibitor)
CCCCn1c(NCc2ccccc2O)nc2ccccc21	none
CCOC(=O)c1ccc(NC(=S)N2CCN(C(=O)C3CCCO3)CC2)cc1 (centres undefined)	none
O=C(CCS(=O)(=O)c1ccc(Cl)cc1)NC1CCCC1	none (no result: HIF activator, T cruzi repl, KLF5 inhibitor)
O=C(Nc1ccccc1[N+](=O)[O-])C1COc2ccccc2O1 (centres undefined)	none
Cc1ccc(/C=N/Nc2cc(C)nc(N3CCOCC3)n2)cc1	none
CN(C)CCCN(C(=O)c1nc2ccccc2s1)c1nc2ccc(F)cc2s1	T cruzi repl 67 (no result: KLF5 inhibitor)
O=C(Nc1ccccc1)N1CCC(C(=O)N2CCCC(C(F)(F)F)C2)CC1 (centres undefined)	none
Cc1cccc(C(=O)Oc2c(Br)cc(Br)cc2/C=N/NC(=O)c2ccncc2)c1	none
COc1ccc(NC(=O)CNC(=O)Cc2cccc3ccccc23)c(OC)c1	HIF activator 93 (no result: KLF5 inhibitor)
COc1ccc(Nc2nc(N3CCCCC3)c3ccccc3n2)cc1	none
Cc1cc(NC(=O)COC(=O)C2CSC3(C)CCC(=O)N23)ccc1Br (centres undefined)	none (no result: HIF activator, T cruzi repl, KLF5 inhibitor)
CCOc1cc(/C=C2/C(=O)ON=C2C)ccc1O	none
COc1ccc2nc(NC(=O)C3CCCN(S(=O)(=O)c4cccc5nonc45)C3)sc2c1 (centres undefined)	none
CCOc1ccc2nc(NC(=O)C3CCCN(S(=O)(=O)c4cccc5nonc45)C3)sc2c1 (centres undefined)	T cruzi repl 57
COc1ccc(Br)cc1CN(C)CC(=O)NCc1ccc(F)cc1	Beta cell apopt 97.8
Oc1ccc(-c2cn3ccccc3n2)cc1O	HIF activator 45
Cc1[nH]c2ccc(F)cc2c1CCN(Cc1cccnc1)C(=S)Nc1ccc(F)cc1	T cruzi repl 61
c1coc(CNc2c3c(nc4ccccc24)CCC3)c1	T cruzi repl 69 (no result: Beta cell apopt)
O=C(CCc1nnc(-c2ccsc2)o1)NCc1ccccc1OC(F)(F)F	none
O=C(N/N=C/c1cc2c(cc1Br)OCO2)c1c[nH]c2ccccc12	T cruzi repl 62
c1ccc2cc(OCCCn3ccnc3)ccc2c1	T cruzi repl 62.8
CC(C)N1CCN(Cc2ccc(Sc3nncn3C)o2)CC1CCO (centres undefined)	none
CCOc1ccccc1OCCOCCN1CCN(Cc2ccccc2)CC1	T cruzi repl 61.4
O=C(Nc1ccc(N2CCCCCC2)cc1)c1ccccc1Cl	none

Bioassay records: PubChem, several laboratories
